Laboratory results published in ChEMBL document CHEMBL4513216, “Probing the Open Global Health Chemical Diversity Library for Multistage-Active Starting Points for Next-Generation Antimalarials” (ACS Infect Dis, 2020).

Test: Toxicity liver stage against HepG2, at 10uM
Assay type: cell-based
Parameters: test concentration 10 uM, cell line HepG2-A16-CD81EGFP
Conditions: human, HepG2-A16-CD81EGFP cells; read-out: INHIBITION
How it was run: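 Uninfected HepG2-A16-CD81EGFP cells, 3 × 10^3 per well, 1536-well, plated on prespotted compound at 10 μM final, parasite-free screening media added to match infected plates; puromycin 10 μM positive, DMSO 0.5% negative; run in parallel with 48 h PbLuc assay at 37 °C, 5% CO2; viability by CellTiter-Glo luminescence, normalized to controls.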

SMILES	cytotoxicity at 10 µM [%]
O=C1CN(C(=O)C2CCCCC2)CC(O)CN1Cc1ccco1 (stereo not drawn)	-2.67
O=C(NCCc1c[nH]cn1)c1n[nH]c2c1CCC2	1.67
COc1ccc(-n2ncc3c2NC(=O)CSC3CC(C)C)cc1 (stereo not drawn)	-0.418
O=C(C1=NN(Cc2ccccc2)c2ccccc2S1(=O)=O)N1CCCC1	-4.65
COc1ccc(S(=O)(=O)NCC(C)(O)c2cccs2)cc1Cl (stereo not drawn)	-11.5
CS(=O)(=O)N1CCN(c2cnnc(N3CCCC3)c2)CC1	2.24
O=C(NCc1ccc(F)cc1)C1CCCN(c2ccc3nncn3n2)C1 (stereo not drawn)	-4.46
COc1ccc(C(=O)NCC(c2cccn2C)N2CCCC2)c(OC)c1 (stereo not drawn)	1.31
CC(C)n1[nH]c(=O)c2c1NC(=O)CC2c1cccc(OC(F)F)c1 (stereo not drawn)	16
CO[C@@H]1CC[C@H]2[C@H]1OCCN2C(=O)c1ccc(C)o1	3.68
O=C(c1n[nH]cc1Cl)N1CCSCC1	4.51
Cc1nn(C)c2c(=O)n(Cc3ccc(F)cc3)nnc12	3.41
Cc1cc(C)cc(N2CC(c3nnc(N)s3)CC2=O)c1 (stereo not drawn)	4.29
Cc1c(CCC(=O)N2CCOC(c3cnccn3)C2)cnn1C (stereo not drawn)	-1.87
CO[C@@H]1CCC[C@@H](N(C)C(=O)c2cc(F)ccc2F)[C@H]1O	-5.38
O=C(Nc1ccc(Cl)cn1)c1cncc(C2CCNCC2)n1	-13.5
CCc1nnc(Nc2cc(C)nc(C3CCN(c4ncccn4)C3)n2)s1 (stereo not drawn)	3.07
Fc1cccc(CN2CCC(c3noc(-c4cnccn4)n3)CC2)c1F	-1.37
NC(=O)CN1CCC(c2cccc(Oc3ccccc3)n2)CC1	-4.72
O=C1CCCN1CCCC(=O)N1CCCC(c2ccn[nH]2)C1 (stereo not drawn)	-22.8
CNC(=O)c1cn[nH]c1C1CCN(Cc2ccccc2F)C1 (stereo not drawn)	-30.8
CCn1cc(S(=O)(=O)NC2(CN3CCOCC3)CCCCC2)c(C)n1	1.88
Cc1ccc2c(c1)CN(C(=O)c1cccs1)C(CN(C)C)CO2 (stereo not drawn)	-16.5

SMILES	cytotoxicity at 10 µM [%]
COc1ccccc1-c1cc(C(=O)N(C)C)nc2c1cnn2C	7.83
CN(C)c1ncccc1C(=O)N1CCc2c(ncn2C2CC2)C1	1.28
Clc1ccc(C(CNCc2ccncc2)n2cccn2)cc1 (stereo not drawn)	6.73
COc1cc(C#N)ccc1OCCN1CCC(n2ccnc2)CC1	2.75
O=C(c1c[nH]nn1)N1CCN(C(c2ccccc2)C(F)(F)F)CC1 (stereo not drawn)	8.92
CCCOc1ccc(CCC(=O)Nc2nonc2C)cc1	-7.24
Cc1cccc(NC(=O)CCC(=O)NCC(=O)c2ccccc2F)c1	-6.56
COCCN(Cc1coc(-c2ccc(OC)cc2)n1)C1CC1	2.1
Cc1nn(C)c(C)c1C1CCCN1C(=O)c1cc(C(N)=O)cs1 (stereo not drawn)	-2.53
Cc1cnn(C2CN(Cc3nc4cc(Cl)ccc4n3C)C2)c1	-1.16
Cn1cc(C(C)(O)CNc2ccc(Cl)c(C#N)n2)cn1 (stereo not drawn)	3.97
Cc1c(-c2ccncc2)n[nH]c1NC(=O)CCOC(C)C	6.58
CC(C)(C)OC(=O)NCC(=O)NCc1ccc(Cl)s1	-11.3
CC(Cc1ccccc1Br)NC(=O)CCS(C)(=O)=O (stereo not drawn)	-4.44
O=C(CCC(=O)N1CCOCC1)NCc1cccnc1-n1cccn1	-3.65
Cc1ccccc1CNC(Cn1cncn1)c1ccccc1 (stereo not drawn)	-1.45
COCc1nc(C)cc(Nc2ccc3c(c2)CC(=O)N3)n1	1.41
N#Cc1cn(CCCN2CCc3ccccc3C2)c(=O)[nH]c1=O	2.72
CCN(CC(=O)Nc1cc(Cl)ccc1C)C(=O)c1ccncc1	-1.73
Cn1c(NC(=O)CCS(=O)(=O)C2CCCC2)nc2cc(Cl)ccc21	7.42
Cc1cc(C)c(CNC(=O)C(C)Oc2ccccc2F)c(=O)[nH]1 (stereo not drawn)	6.99
O=C(Nc1ccc(N2CCCCC2)nc1)N1CCc2sccc2C1	-7.98
CCn1c(C)cc(C(=O)N2CCCC(n3ccnc3C)C2)c1C (stereo not drawn)	-1.51

SMILES	cytotoxicity at 10 µM [%]
CNC(=O)c1cccc(CCNc2ncc(Br)cn2)c1	9.5
CCc1ccc(C(=O)N2CCCC2c2c(C)nn(C)c2OC)o1 (stereo not drawn)	6.16
O=C1C(Nc2ncccn2)CCN1c1ccccc1OC(F)F (stereo not drawn)	2.88
CCN(C(=O)c1ccc(-c2ccccc2)nc1C)C1CC(=O)NC1=O (stereo not drawn)	-4.18
Cn1cc(C(C)(O)CNC(=O)c2cc(Br)cn2C)cn1 (stereo not drawn)	-51.1
COCC(=O)N1CCN(Cc2cc(F)cc(Br)c2)CC1	15.8
NC(=O)c1ccc(C(=O)N(Cc2ccc(O)cc2)CC2CC2)cc1	8.19
CCC(CNS(C)(=O)=O)Oc1ccccc1F (stereo not drawn)	-6
Cc1ccc(NCCCNC(=O)NCC2CCS(=O)(=O)C2)nc1 (stereo not drawn)	17.2
CCCc1nnnn1CC(=O)NCc1cccc(C)c1	-3.94
Cn1cc(NC(=O)c2cccc3cccnc23)ccc1=O	-4.83
c1cnn(CCNCc2ccc(N3CCCCC3)cc2)c1	-10.1
Cc1ccccc1CN(CC(=O)O)C(=O)COCC1CC1	-1.92
CNC(=O)NCC(CO)Cc1cccc(OC(F)(F)F)c1 (stereo not drawn)	-1.28
Cn1cc(C(C)(O)CNc2ccccn2)cn1 (stereo not drawn)	-43.6
CCS(=O)(=O)NCC(=O)Nc1cc(CC(C)(C)C)n[nH]1	5.01
O=C(O)c1ccn(-c2ccccc2NS(=O)(=O)c2ccccc2)n1	23
Cc1n[nH]c(C2CN(CC(=O)NCc3ccco3)CCO2)n1 (stereo not drawn)	23
CC(C)(C)OC(=O)NC(C)(C)c1noc(CN2CCCCC2)n1	7.57
O=C(c1cnn(-c2ccccc2F)c1)N1CCN(CCO)CC1	-8.18
CCN1CCN(c2ccc(F)cc2C(C)NCc2noc(C)n2)CC1 (stereo not drawn)	1.8
CC(OCC(F)(F)F)C(=O)N1CCN(S(C)(=O)=O)CC1 (stereo not drawn)	-1.33
COc1cccc(N2CC3(CCN(C(=O)NC(C)C)C3)CC2=O)c1 (stereo not drawn)	3.52

SMILES	cytotoxicity at 10 µM [%]
CC(C)CCCC1CN(C(=O)c2cnc[nH]2)CCO1 (stereo not drawn)	2.83
CN(C)C(=O)N1CCN(C(=O)Nc2nc(-c3ccccc3)ns2)CC1	-136
Cc1nc[nH]c1C(=O)N1CCC2(CN(C)C(=O)O2)C1 (stereo not drawn)	2.99
COCCn1ccnc1C1CCN(Cc2ccccc2C#N)CC1	-10.2
CC(C)n1ccnc1C1CCN(C(=O)c2ccccc2N(C)C)CC1	4.67
Cc1ccnn1CCN1CCCC2(CCC(=O)N(C3CCCC3)C2)C1 (stereo not drawn)	5.93
Cc1ccc(CN2CC[C@@H](NC(=O)c3cccnc3)[C@H](O)C2)s1	-2.68
O=C(Cn1ccnc1)N1CCC(n2cc(-c3cccc(Cl)c3)nn2)CC1	-23.4
CCCn1nc(C)c(CNC(=O)C2COc3ccc(OC)cc3C2)c1C (stereo not drawn)	-7.79
C=Cc1cccc(CN2C[C@@H](CN(C)CC)[C@@H](CO)C2)c1	-6.63
COc1ccc(-c2ccnc(N)c2)c(OC)c1	17.6
O=C(O)c1ccc(C2CCCN(Cc3ccc(-c4cc[nH]n4)o3)C2)cc1 (stereo not drawn)	-2.43
NC(=O)C1CCN(C(C(=O)O)c2ccc(Cl)c(C(F)(F)F)c2)CC1 (stereo not drawn)	-107
CN1CCN(Cc2nnc(C3CCN(C4CCCCC4)CC3)n2C)CC1	3.18
CSCCc1n[nH]c2c1CN(S(=O)(=O)c1cn(C)c(C)n1)CC2	8.58
COc1ccccc1OC1CCN(C(=O)CCCn2ccnc2)CC1	-183
Cc1nccc(N[C@H]2CN(CC(C)(C)N3CCOCC3)C[C@@H]2C2CC2)n1	3.03
CCNC(=O)[C@@H]1C[C@@H](NC(=O)Cc2cc(C)no2)CN1Cc1ccsc1	5.62
CCNC(=O)c1ccc(N2CCCC(c3nccn3C(C)C)C2)nc1 (stereo not drawn)	-8.39
Cc1cc(NCc2cccnc2)n2nc(C)cc2n1	-0.719
CCN1CC(C(=O)N(C)Cc2ccon2)CC1=O (stereo not drawn)	7.08
CN(CCO)Cc1nnc(C2CCN(C(=O)c3cccnc3)CC2)n1C	11.4
COc1cccc2c1OCC(C(=O)N1CCN(S(C)(=O)=O)CC1)C2 (stereo not drawn)	-7.23

SMILES	cytotoxicity at 10 µM [%]
O=C(NCC1CCOC1)c1csc(-c2ccccc2)n1 (stereo not drawn)	-0.755
Cc1noc(NC(=O)c2ccccc2)n1	-0.269
CN(Cc1ccco1)C(=O)Nc1cccnc1N1CCCC1	-5.3
Cc1cc(C)n(CC2CN(CCOc3ccccc3C#N)CCO2)n1 (stereo not drawn)	-3.71
Cc1ccc(N(CCC#N)C(=O)CN2CCCC2c2ccsc2)cc1C (stereo not drawn)	-11.2
CC(C)c1noc(CCCC(=O)N2CCN(S(C)(=O)=O)CC2)n1	-15.7
COc1c(C2CCCN2Cc2cccc(C(N)=O)c2)c(C)nn1C (stereo not drawn)	-8.18
Cc1cnc(CN2CCCC2c2cnn(C)c2)cn1 (stereo not drawn)	0.35
O=C(CN1CCC(c2ccnn2CCO)CC1)NC1CCCC1	-6.64
Cc1cc(C)n(CC2CCCCN2C(=O)c2ccc(C(N)=O)cc2)n1 (stereo not drawn)	3.09
CN(C)c1ccc(CNC(=O)NCCc2cn3ccccc3n2)cn1	-3.06
Cc1nc(C)n(C2CCCN(C(=O)c3sccc3C3CC3)C2)n1 (stereo not drawn)	-9.68
Cc1cc(C)n(C2CCCN(C(=O)CCNS(C)(=O)=O)C2)n1 (stereo not drawn)	6.62
Cc1ccc(-c2ncc(C(=O)NCCNC(=O)C(C)C)s2)c(C)c1	-6.53
Cn1ccc(CN2CCC(CO)CC2)cc1=O	5.1
CC(C)C(=O)N1CCc2c(CN(C)Cc3ccco3)cncc2C1	-5.69
CN(C)C(=O)COC[C@]12COC[C@H]1CN(CC1CCC1)C2	-6.07
CC(C)NC(=O)N1CCc2onc(C(=O)Nc3cccnc3)c2C1	4.32
CCS(=O)(=O)N1CCC2(CC1)CC[C@@]1(C(=O)N(C)C)CN(C)C[C@@H]21	10.4
Cc1ccc(CNC2CCCc3c2cnn3C)s1 (stereo not drawn)	-0.987
CNC(=O)c1nc2c(s1)CCN(C(=O)c1cccnc1)CC2	6
